In brackets after ≈: the same amount, converted by molar mass.
Tests used:
Format in all cases: functional
Pichia kudriavzevii = experiment: Antifungal activity against Candida krusei ATCC 6258 after 48 hrs by broth macrodilution method; details: ATCC 6258, 48 h
In short: (§1)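 Yeasts grown 1 day on SDA at 37 °C, subcultured, suspended in saline and diluted in MOPS-buffered RPMI 1640 (pH 7.0) to 1-2 × 10^3 CFU/mL. Broth macrodilution per CLSI M27-A2, twofold dilutions 200-0.8 µg/mL (DMSO ≤2% final), aerobic, 37 °C, 48 h. MIC = 80% turbidity reduction vs drug-free control; MFC from SDA subculture at 37 °C. Three independent experiments in duplicate.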

Candida tropicalis = experiment: Antifungal activity against Candida tropicalis ATCC 13803 after 48 hrs by broth macrodilution method; details: ATCC 13803, 48 h; in short: as §1
Candida albicans [1] = experiment: Antifungal activity against Candida albicans D5 after 48 hrs by broth macrodilution method; in short: as §1
Nakaseomyces glabratus = experiment: Antifungal activity against Candida glabrata D10R after 48 hrs by broth macrodilution method
In short: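 Broth macrodilution per CLSI M27-A2 (minor modifications). Inoculum 1-2 × 10^3 CFU/mL in RPMI 1640 with L-glutamine, MOPS-buffered 0.165 M, pH 7.0. Twofold dilutions 200-0.8 µg/mL from DMSO stock (final DMSO ≤2%). Aerobic, 37 °C, 48 h. MIC = lowest concentration giving 80% turbidity reduction versus drug-free control. Three independent experiments in duplicate.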

Epidermophyton floccosum = experiment: Antifungal activity against Epidermophyton floccosum FF9 after 5 days by broth macrodilution method; details: 120 h
In short: (§2)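 Dermatophytes grown 5 days on SDA at 30 °C, subcultured. Conidial suspensions in saline were adjusted in MOPS-buffered RPMI 1640 (pH 7.0) to 1-2 × 10^4 CFU/mL. Macrodilution adapted from CLSI M38-A with 200-0.8 µg/mL twofold dilutions (DMSO ≤2%), incubated at 30 °C for 5 days. MIC at 80% turbidity reduction vs control; MFC by SDA subculture at 30 °C. Triplicate experiments in duplicate.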

Trichophyton rubrum = experiment: Antifungal activity against Trichophyton rubrum FF5 after 5 days by broth macrodilution method; details: 120 h; in short: as §2
[2] = test system: Trichophyton mentagrophytes; experiment: Antifungal activity against Trichophyton mentagrophytes FF7 after 5 days by broth macrodilution method; details: 120 h; in short: as §2
Microsporum canis = experiment: Antifungal activity against Microsporum canis FF1 after 5 days by broth macrodilution method; details: 120 h; in short: as §2
Nannizzia gypsea = experiment: Antifungal activity against Microsporum gypseum FF3 after 5 days by broth macrodilution method; details: 120 h; in short: as §2
Aspergillus flavus = experiment: Antifungal activity against Aspergillus flavus F44 after 3 days by broth macrodilution method; details: 72 h
In short: (§3)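 Aspergillus inoculum from 3-day SDA subcultures at 30 °C; conidial suspension in 0.85% saline, diluted in RPMI 1640 (L-glutamine, no bicarbonate, 0.165 M MOPS, pH 7.0) to 1-2 × 10^4 CFU/mL. Twofold dilutions 200-0.8 µg/mL from DMSO stock (final DMSO ≤2%); macrodilution per CLSI M38-A, 30 °C, 3 days. MIC = lowest concentration giving 80% turbidity reduction vs drug-free control; MFC by subculture on SDA. Three independent experiments in duplicate.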

Aspergillus fumigatus = experiment: Antifungal activity against Aspergillus fumigatus ATCC 46645 after 3 days by broth macrodilution method; details: ATCC 46645, 72 h; in short: as §3
Aspergillus niger = experiment: Antifungal activity against Aspergillus niger ATCC 16404 after 3 days by broth macrodilution method; details: ATCC 16404, 72 h; in short: as §3
Candida albicans [3] = experiment: Antifungal activity against Candida albicans ATCC 10231 after 48 hrs by broth macrodilution method; details: ATCC 10231, 48 h; in short: as §1

Row | SMILES | MFC (Pichia kudriavzevii) [µg/mL] | MIC (Pichia kudriavzevii) [µg/mL] | MFC (Candida tropicalis) [µg/mL] | MIC (Candida tropicalis) [µg/mL] | MFC (Candida albicans [1]) [µg/mL] | MIC (Candida albicans [1]) [µg/mL] | MFC (Nakaseomyces glabratus) [µg/mL] | MIC (Nakaseomyces glabratus) [µg/mL] | MFC (Epidermophyton floccosum) [µg/mL] | MIC (Epidermophyton floccosum) [µg/mL] | MFC (Trichophyton rubrum) [µg/mL] | MIC (Trichophyton rubrum) [µg/mL] | MFC [2] [µg/mL] | MIC [2] [µg/mL] | MFC (Microsporum canis) [µg/mL] | MIC (Microsporum canis) [µg/mL] | MFC (Nannizzia gypsea) [µg/mL] | MIC (Nannizzia gypsea) [µg/mL] | MFC (Candida albicans [3]) [µg/mL] | MIC (Candida albicans [3]) [µg/mL] | other results
1 | CCOC(=O)c1sc2ccccc2c1Nc1ccc(F)cc1 | > 200 | > 200 | > 200 | > 200 | > 200 | > 200 | > 200 | > 200 | > 200 | > 200 | > 200 | > 200 | > 200 | > 200 | > 200 | > 200 | > 200 | > 200 | > 200 | > 200 | MFC (Aspergillus flavus): > 200 µg/mL; MIC (Aspergillus flavus): > 200 µg/mL; MFC (Aspergillus fumigatus): > 200 µg/mL; MIC (Aspergillus fumigatus): > 200 µg/mL; MFC (Aspergillus niger): > 200 µg/mL; MIC (Aspergillus niger): > 200 µg/mL
2 | CCOC(=O)c1sc2ccccc2c1Nc1ccc(OC)cc1OC | > 200 | > 200 | > 200 | > 200 | > 200 | > 200 | > 200 | > 200 | > 200 | > 200 | > 200 | > 200 | > 200 | > 200 | > 200 | > 200 | > 200 | > 200 | > 200 | > 200 | MFC (Aspergillus flavus): > 200 µg/mL; MIC (Aspergillus flavus): > 200 µg/mL; MFC (Aspergillus fumigatus): > 200 µg/mL; MIC (Aspergillus fumigatus): > 200 µg/mL; MFC (Aspergillus niger): > 200 µg/mL; MIC (Aspergillus niger): > 200 µg/mL
3 | OC(Cn1cncn1)(Cn1cncn1)c1ccc(F)cc1F [FLUCONAZOLE] | 64 (≈ 209 µM) | 64 (≈ 209 µM) | > 128 | 4 (≈ 13.1 µM) | > 128 | > 128 | 32 (≈ 104 µM) | 32 (≈ 104 µM) | 16 (≈ 52.2 µM) | 16 (≈ 52.2 µM) | 32 (≈ 104 µM) | 16 (≈ 52.2 µM) | 32 (≈ 104 µM) | 16 (≈ 52.2 µM) | 128 (≈ 418 µM) | 128 (≈ 418 µM) | > 128 | > 128 | > 128 | 1 (≈ 3.27 µM) | –
4 | CCOC(=O)c1sc2ccccc2c1Nc1ccc(O)cc1 | > 200 | > 200 | > 200 | > 200 | > 200 | > 200 | > 200 | > 200 | 12.5 (≈ 39.9 µM) | 3.13 (≈ 9.99 µM) | 6.25 (≈ 19.9 µM) | 6.25 (≈ 19.9 µM) | 6.25 (≈ 19.9 µM) | 6.25 (≈ 19.9 µM) | 1.56 (≈ 4.98 µM) | 1.56 (≈ 4.98 µM) | 12.5 (≈ 39.9 µM) | 6.25 (≈ 19.9 µM) | > 200 | > 200 | MFC (Aspergillus flavus): > 200 µg/mL; MIC (Aspergillus flavus): > 200 µg/mL; MFC (Aspergillus fumigatus): > 200 µg/mL; MIC (Aspergillus fumigatus): > 200 µg/mL; MFC (Aspergillus niger): > 200 µg/mL; MIC (Aspergillus niger): > 200 µg/mL
